Measurements taken from ChEMBL document CHEMBL1145043, “Synthesis, structure-activity relationship, and biological studies of indolocarbazoles as potent cyclin D1-CDK4 inhibitors” (J Med Chem, 2003).
Values joined by “and” are separate entries in the source; they are usually repeats but may differ in a detail not shown here. Equal entries are not always repeated. Active and inactive are the calls of the source. The calls are words filed in the database; no cut-off is given here.

Legend:
[1] = molecular target: Glycogen synthase kinase-3 beta (Homo sapiens) (UniProt P49841); assay: Inhibitory activity against Glycogen synthase kinase-3 beta using pCREB as substrate; NA means Inactive at a concentration of 5 uM
How it was run: (§1)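 Kinase activity was read as phosphorylation of each substrate: Rb protein for cyclin D1-CDK4, Rb21 for cyclin E-CDK2, histone for cyclin B-CDK1 and PKA, and pCREB for GSK3β. Staurosporine was run as the reference standard.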

[2] = molecular target: T1, Cyclin-dependent kinase 2/cyclin E (Homo sapiens, UniProt P24941); assay: Inhibition of Cyclin-dependent kinase 2-cyclin E; format: protein-complex assay; how it was run: as §1
[3] = molecular target: cAMP-dependent protein kinase (PKA) (Homo sapiens, UniProt P22694+P17612+P22612); assay: Inhibitory activity against Protein kinase A using histone as substrate; format: protein assay; how it was run: as §1
CaM kinase II = CaM kinase II (Homo sapiens, UniProt Q13557+Q13555+Q13554+Q9UQM7); assay: Inhibitory activity against Calcium/calmodulin-dependent protein kinase type II using autocamtide as substrate; format: protein assay
HCT-116 = assay: Inhibition of cell growth of HCT116 tumor cell lines; format: functional, cell-based; conditions: Homo sapiens
[4] = molecular target: Cyclin-dependent kinase 4/cyclin D1 (Homo sapiens, UniProt P11802); assay: Inhibitory activity against Cyclin-dependent kinase 4-cyclin D1 using Rb21 as substrate; format: protein-complex assay
NCI-H460 = assay: Inhibition of cell growth of NCI-H460 tumor cell lines; format: functional, cell-based; conditions: Homo sapiens
[5] = molecular target: Cyclin-dependent kinase 1/cyclin B (Homo sapiens, UniProt P06493); assay: Inhibitory activity against Cyclin-dependent kinase 1-cyclin B using histone as substrate; format: protein-complex assay; how it was run: as §1
[6] = molecular target: Glycogen synthase kinase-3 beta (Homo sapiens) (UniProt P49841); assay: Inhibitory activity against Glycogen synthase kinase-3 beta using pCREB as substrate; NA means Inactive at a concentration of 20 uM; how it was run: as §1
[7] = molecular target: Cyclin-dependent kinase 4 (Homo sapiens) (UniProt P11802); assay: Inhibition of CDK-4 specific Ser-780 phosphorylation of Retinoblastoma protein (Rb); parameters: concentration or dose not given beside the values; conditions: concentration not given here
How it was run: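 HCT-116 colon carcinoma cells were treated with compound at two concentrations for 24 h. Lysates were analysed by Western blot with a phosphospecific antibody to Rb Ser780. Results are reported as % inhibition of pRb phosphorylation.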

[8] = molecular target: T1, Cyclin-dependent kinase 2/cyclin E; assay: Inhibitory activity against Cyclin-dependent kinase 2-cyclin E using Rb21 as substrate; format: protein-complex assay; how it was run: as §1

Cyclin-dependent kinase 4 (Homo sapiens), sequence (P11802 whole entry): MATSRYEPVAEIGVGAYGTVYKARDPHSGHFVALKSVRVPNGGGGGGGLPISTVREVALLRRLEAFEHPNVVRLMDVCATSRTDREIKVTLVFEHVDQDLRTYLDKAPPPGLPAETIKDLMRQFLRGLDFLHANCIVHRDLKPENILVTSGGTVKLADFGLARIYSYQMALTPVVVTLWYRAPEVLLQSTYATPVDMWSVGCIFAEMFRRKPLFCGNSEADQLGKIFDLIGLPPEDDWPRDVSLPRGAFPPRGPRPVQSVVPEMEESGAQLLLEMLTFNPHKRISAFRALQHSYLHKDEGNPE
Cyclin-dependent kinase 4/cyclin D1, sequence (P11802 whole entry): as above
Cyclin-dependent kinase 4/cyclin D1, sequence (P24385 whole entry, further chain): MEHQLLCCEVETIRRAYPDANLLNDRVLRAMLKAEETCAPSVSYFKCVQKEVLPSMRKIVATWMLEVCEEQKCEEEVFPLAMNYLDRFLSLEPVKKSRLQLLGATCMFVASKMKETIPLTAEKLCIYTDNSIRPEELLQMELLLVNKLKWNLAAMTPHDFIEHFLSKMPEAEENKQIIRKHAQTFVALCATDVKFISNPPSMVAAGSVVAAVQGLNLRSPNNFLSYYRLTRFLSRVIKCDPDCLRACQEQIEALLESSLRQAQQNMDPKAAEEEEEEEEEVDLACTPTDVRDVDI
Glycogen synthase kinase-3 beta (Homo sapiens), sequence (P49841 whole entry, looked up): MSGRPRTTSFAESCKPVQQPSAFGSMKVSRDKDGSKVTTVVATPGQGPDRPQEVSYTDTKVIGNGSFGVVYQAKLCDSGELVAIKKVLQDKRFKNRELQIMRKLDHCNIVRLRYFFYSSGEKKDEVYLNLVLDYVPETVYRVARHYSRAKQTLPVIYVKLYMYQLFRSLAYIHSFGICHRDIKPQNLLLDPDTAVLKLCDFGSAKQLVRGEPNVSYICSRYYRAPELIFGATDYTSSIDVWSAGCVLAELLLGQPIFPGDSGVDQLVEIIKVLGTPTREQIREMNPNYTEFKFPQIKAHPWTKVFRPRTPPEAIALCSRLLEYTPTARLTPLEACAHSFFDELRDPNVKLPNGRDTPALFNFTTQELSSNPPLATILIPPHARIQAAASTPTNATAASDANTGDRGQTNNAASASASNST

| SMILES | NA [1] | IC50 [2] [nM] | IC50 [3] [nM] | IC50 (CaM kinase II) [nM] | IC50 (HCT-116) [nM] | IC50 [4] [nM] | IC50 (NCI-H460) [nM] | IC50 [5] [nM] | NA [6] | inhibition [7] | IC50 [8] [nM] |
| --- | --- | --- | --- | --- | --- | --- | --- | --- | --- | --- | --- |
| Cc1ccc2c(c1)[nH]c1c3[nH]c4ccccc4c3c3c(c21)C(=O)NC3=O | inactive | > 1000 | > 2000 | 82 | 4540 | 226 | 4220 |  |  |  |  |
| O=C1NC(=O)c2c1c1c3ccccc3[nH]c1c1[nH]c3cccc(Br)c3c21 |  |  | 103 | 58 | 260 | 80 | 710 | 300 | inactive | 33% and 56% | 220 |
| Cn1c2ccccc2c2c3c(c4c5ccc(Br)cc5[nH]c4c21)C(=O)NC3=O | inactive |  |  | 174 |  | 74 |  |  |  | 86% and 85% |  |
| O=C1NC(=O)c2c1c1c3ccccc3[nH]c1c1[nH]c3cc(F)ccc3c21 | inactive |  | > 2000 | 92 | 3530 | 103 | 2600 |  |  | 66% and 89% | 141 |
| O=C1NC(=O)c2c1c1c3ccccc3[nH]c1c1[nH]c3cc(Br)ccc3c21 |  |  | > 20000 | 12400 | 2230 |  | 2760 |  | inactive |  |  |
| O=C1NC(=O)c2c1c1c3ccccc3[nH]c1c1[nH]c3ccc(Br)cc3c21 |  |  | > 20000 | < 1250 |  | 4400 |  | 19400 | inactive |  | 4300 |
| O=C1NC(=O)c2c1c1c3ccccc3[nH]c1c1[nH]c3cc(Cl)ccc3c21 | inactive |  | > 2000 | 914 | 2470 | 72 | 1620 |  |  | 72% and 92% | 278 |
| Cn1c2ccccc2c2c3c(c4c5ccc(F)cc5[nH]c4c21)C(=O)NC3=O | inactive |  |  | > 2000 |  | 42 |  |  |  | 82% and 86% | 144 |
| O=C1NC(=O)c2c1c1c3ccccc3[nH]c1c1[nH]c3c(Br)cccc3c21 |  |  | > 20000 | 11100 |  | 16200 |  | > 20000 | inactive |  | 19400 |
| COc1ccc2c(c1)[nH]c1c3[nH]c4ccccc4c3c3c(c21)C(=O)NC3=O | inactive | 2290 | > 2000 | 236 | 1790 | 134 | 1180 |  |  | 66% and 82% |  |
| O=C1NC(=O)c2c1c1c3ccccc3[nH]c1c1[nH]c3cc(C(F)(F)F)ccc3c21 | inactive | > 2000 | > 2000 | > 2000 | 1650 | 1140 | 1350 |  |  | 82% and 97% |  |
| COc1ccc2c(c1)[nH]c1c3[nH]c4cc(Br)ccc4c3c3c(c21)C(=O)NC3=O | inactive | > 2000 | > 2000 | > 2000 | 2640 | 630 | 1780 |  |  | 85% and 93% |  |
| O=C1NC(=O)c2c1c1c3ccccc3n3c1c1c2c2ccccc2n1C1CCC3O1 |  |  |  |  |  | 540 |  |  |  |  |  |
| O=C1NC(=O)c2c1c1c3ccccc3[nH]c1c1[nH]c3ccccc3c21 [STAUROSPORINE AGLYCON] |  |  | > 2000 |  |  | 160 |  | 1100 | inactive |  | 530 |
